# Source: ChEMBL document CHEMBL3217724, “Synthesis and evaluation of a series of benzothiophene acrylonitrile analogs as anticancer agents” (Medchemcomm, 2013)
# Active and inactive are the calls of the source. The rule behind the calls is not given here.
# How the values were obtained:
# [1] = Growth inhibition of pig LLC-PK1 cells by Alamar Blue assay; format: cell-based, Sus scrofa
# How it was run: (§1)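 Cell viability was read with AlamarBlue dye in 96-well format and GI50 values derived, to assess P-gp effects. Cells were P-gp-expressing NCI/ADR-Res ovarian cancer cells and L-MDR1 porcine epithelial cells, each with its non-expressing parent line. P-gp expression was confirmed by Western blot with β-actin as loading control. Resistance is the GI50 in the P-gp line over the GI50 in the parent line.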
# [2] = system: OVCAR-8; assay: Resistance factor, ratio of GI50 for P-gp expressing NCI-ADR-RES cells to GI50 for human OVCAR8 cells; format: functional; how it was run: as §1
# [3] = system: PC-3; assay: Growth inhibition of human PC3 cells after 72 hrs by Alamar Blue assay; format: functional; conditions: PC-3, 72 h
# How it was run: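 PC3 prostate cancer cells and docetaxel-resistant PC3-DR cells were exposed to drug for 72 hours in 96-well format. Viability was read with AlamarBlue dye and GI50 derived. Resistance is the GI50 in PC3-DR over the GI50 in parental PC3.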
# [4] = system: PC-3; assay: Induction of beta tubulin de-stabilization in human PC3 cells at 10 nM after 24 hrs by DAPI-staining based immunofluorescence assay; format: cell-based
# How it was run: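 PC3 cells were treated for 24 hours with the test agent at 1, 10 or 100 nM, or with 10 nM docetaxel or vinblastine as stabilizing and destabilizing references. Cells were immunostained for beta-tubulin (green) with DAPI nuclear counterstain (blue) and the microtubule staining pattern imaged.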
# [5] = Growth inhibition of P-gp expressing human NCI-ADR-RES cells by Alamar Blue assay; format: functional
# How it was run: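 72-h cytotoxicity in 96-well plates with AlamarBlue viability dye, giving GI50. Line 1 uses docetaxel-resistant PC3 prostate cells (PC3-DR), and line 2 uses NCI/ADR-Res ovarian cells. P-gp expression in both was confirmed by Western blot, with β-actin as the loading control.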
# [6] = system: LLC-PK1; assay: Growth inhibition of pig LLC-PK1 cells expressing MDR1 by Alamar Blue assay; format: functional; conditions: Sus scrofa
# How it was run: (§2)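 Porcine epithelial L-MDR1 (P-gp expressing) cells and their non-expressing parent line were exposed to compound for 72 h. Viability was read with AlamarBlue dye and GI50 derived. P-gp expression was verified by Western blot with β-actin as loading control. The resistance ratio compares GI50 in MDR1 versus parent cells.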
# [7] = target: Tubulin (Homo sapiens) (UniProt P68371+Q9H4B7+P0DPH7+P68366+Q13509+Q71U36+P04350+Q3ZCM7+P07437+P68363+Q9BQE3+Q6PEY2+Q13885+Q9BVA1+Q9BUF5); conditions: 5 uM
# [8] = Growth inhibition of human OVCAR8 cells by Alamar Blue assay; format: functional; conditions: OVCAR-8; how it was run: as §1
# [9] = system: LLC-PK1; assay: Resistance factor, ratio of GI50 for pig LLC-PK1 cells expressing MDR1 to GI50 for pig LLC-PK1 cells; design: species or system Sus scrofa; how it was run: as §2
# [10] = Growth inhibition of human OVCAR3 cells; format: functional; conditions: OVCAR-3
# How it was run: (§3)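 NCI 60-human-cancer-cell-line panel, five-dose screen after a preliminary screen. GI50 is the molar concentration giving 50% growth inhibition.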
# [11] = system: CAKI-1; assay: Growth inhibition of human Caki1 cells; format: functional; how it was run: as §3
# [12] = system: HT-29; assay: Growth inhibition of human HT-29 cells; format: functional; how it was run: as §3
# [13] = system: HCT-116; assay: Growth inhibition of human HCT116 cells; format: functional; how it was run: as §3
# [14] = Growth inhibition of human BT549 cells; format: functional; conditions: BT-549; how it was run: as §3
# [15] = system: PC-3; assay: Growth inhibition of human PC3 cells; format: functional; how it was run: as §3
# [16] = system: KM12; assay: Growth inhibition of human KM12 cells; format: functional; how it was run: as §3
# [17] = system: SK-MEL-2; assay: Growth inhibition of human SK-MEL-2 cells; format: functional; how it was run: as §3
# [18] = system: DU-145; assay: Growth inhibition of human DU145 cells; format: functional; how it was run: as §3
# [19] = system: SNB-19; assay: Growth inhibition of human SNB19 cells; format: functional
# How it was run: (§4)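 NCI 60-cell-line panel, five-dose screen; GI50 is the molar concentration giving 50% growth inhibition.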
# [20] = Growth inhibition of human SF539 cells; format: functional; conditions: SF-539; how it was run: as §3
# [21] = system: RPMI-8226; assay: Growth inhibition of human RPMI8226 cells; format: functional; how it was run: as §3
# [22] = system: 786-0; assay: Growth inhibition of human 786-0 cells; format: functional; how it was run: as §3
# [23] = Growth inhibition of human HOP92 cells; format: functional; conditions: HOP-92; how it was run: as §3
# [24] = Growth inhibition of human UACC257 cells; format: functional; conditions: UACC-257; how it was run: as §4
# [25] = system: MDA-MB-435; assay: Growth inhibition of human MDA-MB-435 cells; format: functional; how it was run: as §3
# [26] = system: IGROV-1; assay: Growth inhibition of human IGROV1 cells; format: functional; how it was run: as §3
# [27] = system: NCI-H23; assay: Growth inhibition of human NCI-H23 cells; format: functional; how it was run: as §3
# [28] = system: MDA-MB-231; assay: Growth inhibition of human MDA-MB-231 cells; format: functional; how it was run: as §3
# [29] = system: MDA-MB-468; assay: Growth inhibition of human MDA-MB-468 cells; format: functional; how it was run: as §3
# [30] = system: U-251; assay: Growth inhibition of human U251 cells; format: functional; how it was run: as §4
# [31] = Growth inhibition of human OVCAR4 cells; format: functional; conditions: OVCAR-4; how it was run: as §3
# [32] = system: SNB-75; assay: Growth inhibition of human SNB75 cells; format: functional; how it was run: as §4
# [33] = system: SN12C; assay: Growth inhibition of human SN12C cells; format: functional; how it was run: as §4
# [34] = system: SK-OV-3; assay: Growth inhibition of human SKOV3 cells; format: functional; how it was run: as §4
# [35] = system: NCI-H226; assay: Growth inhibition of human NCI-H226 cells; format: functional; how it was run: as §3
# [36] = Growth inhibition of human HCC2998 cells; format: functional; conditions: HCC 2998; how it was run: as §3
# [37] = Growth inhibition of human OVCAR8 cells; format: functional; conditions: OVCAR-8; how it was run: as §3
# [38] = Growth inhibition of human HCT15 cells; format: functional; conditions: HCT-15; how it was run: as §3
# [39] = system: SK-MEL-5; assay: Growth inhibition of human SK-MEL-5 cells; format: functional; how it was run: as §3
# [40] = system: T47D; assay: Growth inhibition of human T47D cells; format: functional; how it was run: as §4
# [41] = Growth inhibition of human RXF393 cells; format: functional; conditions: RXF 393; how it was run: as §3
# [42] = system: M14; assay: Growth inhibition of human M14 cells; format: functional; how it was run: as §3
# [43] = system: NCI-H322M; assay: Growth inhibition of human NCI-H322M cells; format: functional; how it was run: as §3
# [44] = Growth inhibition of human LOXIMVI cells; format: functional; conditions: LOX IMVI; how it was run: as §3
# [45] = system: HOP-62; assay: Growth inhibition of human HOP62 cells; format: functional; how it was run: as §3
# [46] = system: SR; assay: Growth inhibition of human SR cells; format: functional; how it was run: as §4
# [47] = system: HL-60(TB); assay: Growth inhibition of human HL-60(TB) cells; format: functional; how it was run: as §3
# [48] = Growth inhibition of human UO31 cells; format: functional; conditions: UO-31; how it was run: as §4
# [49] = Growth inhibition of human MOLT4 cells; format: functional; conditions: MOLT-4; how it was run: as §3
# [50] = Growth inhibition of human UACC62 cells; format: functional; conditions: UACC-62; how it was run: as §4
# [51] = Growth inhibition of human Hs578T cells; format: functional; conditions: Hs-578T; how it was run: as §3
# [52] = system: SW-620; assay: Growth inhibition of human SW620 cells; format: functional; how it was run: as §4
# [53] = system: COLO 205; assay: Growth inhibition of human COLO205 cells; format: functional; how it was run: as §3
# [54] = system: ACHN; assay: Growth inhibition of human ACHN cells; format: functional; how it was run: as §3
# [55] = system: SK-MEL-28; assay: Growth inhibition of human SK-MEL-28 cells; format: functional; how it was run: as §3
# [56] = system: K562; assay: Growth inhibition of human K562 cells; format: functional; how it was run: as §3
# [57] = Growth inhibition of human OVCAR5 cells; format: functional; conditions: OVCAR-5; how it was run: as §3
# [58] = Growth inhibition of human NCI-ADR-RES cells; format: functional; how it was run: as §3
# [59] = system: A498; assay: Growth inhibition of human A498 cells; format: functional; how it was run: as §3
# [60] = system: A549; assay: Growth inhibition of human A549 cells; format: functional; how it was run: as §3
# [61] = system: Malme-3M; assay: Growth inhibition of human MALME-3M cells; format: functional; how it was run: as §3
# [62] = system: MCF7; assay: Growth inhibition of human MCF7 cells; format: functional; how it was run: as §3
# [63] = system: CCRF-CEM; assay: Growth inhibition of human CCRF-CEM cells; format: functional; how it was run: as §3
# [64] = system: SF-268; assay: Growth inhibition of human SF268 cells; format: functional; how it was run: as §3
# [65] = system: NCI-H460; assay: Growth inhibition of human NCI-H460 cells; format: functional; how it was run: as §3
# [66] = system: TK-10; assay: Growth inhibition of human TK10 cells; format: functional; how it was run: as §4
compound,measurement,setting,value
CC[C@]1(O)C[C@@H]2CN(CCc3c([nH]c4ccccc34)[C@@](C(=O)OC)(c3cc4c(cc3OC)N(C)[C@H]3[C@@](O)(C(=O)OC)[C@H](OC(C)=O)[C@]5(CC)C=CCN6CC[C@]43[C@@H]65)C2)C1 [VINBLASTINE],GI50,[1],0.0015 µM
same,RatioGI50,[2],500
same,GI50,[3],0.0052 µM
same,Activity,[4],Active
same,GI50,[5],1.4 µM
same,GI50,[6],0.0868 µM
same,inhibition,[7],Active
same,GI50,[8],0.0028 µM
same,RatioGI50,[9],58
COc1cc(/C(C#N)=C\c2cc3ccccc3s2)cc(OC)c1OC,GI50,[10],< 0.01 µM
same,GI50,[11],0.0378 µM
same,GI50,[12],< 0.01 µM
same,GI50,[13],< 0.01 µM
same,GI50,[14],< 0.01 µM
same,GI50,[15],< 0.01 µM
same,GI50,[16],< 0.01 µM
same,GI50,[17],< 0.01 µM
same,GI50,[18],< 0.01 µM
same,GI50,[19],0.0391 µM
same,GI50,[20],< 0.01 µM
same,GI50,[21],< 0.01 µM
same,GI50,[22],< 0.01 µM
same,GI50,[23],< 0.01 µM
same,GI50,[24],> 0.1 µM
same,GI50,[25],< 0.01 µM
same,GI50,[26],< 0.01 µM
same,GI50,[27],< 0.01 µM
same,GI50,[28],< 0.01 µM
same,GI50,[29],< 0.01 µM
same,GI50,[30],< 0.01 µM
same,GI50,[31],< 0.01 µM
same,GI50,[32],< 0.01 µM
same,GI50,[33],< 0.01 µM
same,GI50,[34],< 0.01 µM
same,GI50,[35],0.0179 µM
same,GI50,[36],0.0192 µM
same,GI50,[37],< 0.01 µM
same,GI50,[38],< 0.01 µM
same,GI50,[39],< 0.01 µM
same,GI50,[40],> 0.1 µM
same,GI50,[41],< 0.01 µM
same,GI50,[42],< 0.01 µM
same,GI50,[43],0.0183 µM
same,GI50,[44],< 0.01 µM
same,GI50,[45],< 0.01 µM
same,GI50,[46],< 0.01 µM
same,GI50,[47],< 0.01 µM
same,GI50,[48],< 0.01 µM
same,GI50,[49],< 0.01 µM
same,GI50,[50],< 0.01 µM
same,GI50,[51],< 0.01 µM
same,GI50,[52],< 0.01 µM
same,GI50,[53],< 0.01 µM
same,GI50,[54],< 0.01 µM
same,GI50,[55],< 0.01 µM
same,GI50,[56],< 0.01 µM
same,GI50,[57],< 0.01 µM
same,GI50,[58],< 0.01 µM
same,GI50,[59],< 0.01 µM
same,GI50,[60],< 0.01 µM
same,GI50,[61],< 0.01 µM
same,GI50,[62],< 0.01 µM
same,GI50,[63],< 0.01 µM
same,GI50,[64],< 0.01 µM
same,GI50,[65],< 0.01 µM
same,GI50,[66],> 0.1 µM
